According to PMC12525009 (The Febs Journal, 2025):
One block for each compound: values may come before it.

How the values were obtained:
Type in all cases: binding
MsrQ [1] = molecular target: T1, MsrQ (Escherichia coli, UniProt P76343); assay: quinone extraction of purified protein, HPLC-ECD-MS; conditions: co-purified from E. coli; per holoprotein (heme content); pH 7.6, LMNG
T1 sequence (P76343 1-211): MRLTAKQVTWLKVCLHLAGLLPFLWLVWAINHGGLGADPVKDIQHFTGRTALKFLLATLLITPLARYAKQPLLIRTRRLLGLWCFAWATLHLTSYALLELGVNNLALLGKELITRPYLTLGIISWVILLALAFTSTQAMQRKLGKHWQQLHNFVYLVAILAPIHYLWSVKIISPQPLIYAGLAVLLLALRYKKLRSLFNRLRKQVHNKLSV
How it was run: (§1)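 Ni-NTA-purified MsrQ, in 50 mM Tris/HCl pH 7.6 with 0.004% LMNG, was quantified by heme content (pyridine hemochromogen, 556 nm). Quinones were extracted from […] protein with methanol/KCl, using 80 pmol UQ10 as internal standard. Two petroleum ether extractions were pooled, dried under N2 and taken up in ethanol. Fractions equal to 5 and 20 μg protein were run on HPLC-ECD-MS (m/z 500–900). MK8 was quantified against an MK7 curve (2–100 pmol) and UQ8 against a UQ10 standard.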

MsrQ [2] = molecular target: T1, MsrQ; assay: as above; conditions: co-purified from E. coli; per holoprotein (heme content); pH 7.6, LMNG; remark: listed apart in the source
How it was run: as §1

MsrQ [3] = molecular target: T1, MsrQ; assay: HPLC of flavin released by heat denaturation of purified protein; conditions: co-purified; 1 μM holoprotein (heme content)

UQ8/MsrQ ^b , ^c (MsrQ [1]): 0.45 ± 0.06 mol UQ8 per mol MsrQ
SMILES: COC1=C(OC)C(=O)C(C/C=C(\C)CC/C=C(\C)CC/C=C(\C)CC/C=C(\C)CC/C=C(\C)CC/C=C(\C)CC/C=C(\C)CCC=C(C)C)=C(C)C1=O [UQ8]

MK8/MsrQ ^b , ^d (MsrQ [2]): 0.090 ± 0.020 mol MK8 per mol MsrQ
SMILES: CC(C)=CCC/C(C)=C/CC/C(C)=C/CC/C(C)=C/CC/C(C)=C/CC/C(C)=C/CC/C(C)=C/CC/C(C)=C/CC1=C(C)C(=O)c2ccccc2C1=O [MK8]

FMN concentration in 1 μM MsrQ (MsrQ [3]): 0.90 µM
SMILES: Cc1cc2nc3c(=O)[nH]c(=O)nc-3n(C[C@H](O)[C@H](O)[C@H](O)COP(=O)(O)O)c2cc1C [FMN]
